# How the values were obtained:
# [1] = Renal clearance in nonobese human at 4 mg/kg, iv administered as single dose 30 mins infusion; format: ADME, organism-based, Kidney; parameters: dose 4 mg/kg, route intravenous; conditions: in vivo, read-out: CL_renal (converted)
# [2] = Apparent volume of distribution in young healthy human at 4 mg/kg, iv administered as single dose 30 mins infusion; format: ADME, organism-based; parameters: dose 4 mg/kg, route intravenous; conditions: in vivo
# [3] = Half life in healthy human subjects at 6 mg/kg, iv administered as 30 mins infusion every 24 hrs measured on day 1; format: ADME, organism-based; parameters: dose 6 mg/kg, route intravenous; conditions: in vivo
# [4] = AUC (0 to infinity) in healthy human subjects at 10 mg/kg, iv administered as 30 mins infusion every 24 hrs measured on day 14; format: ADME, organism-based; parameters: time infinity, dose 10 mg/kg, route intravenous; conditions: plasma
# [5] = tested on: Homo sapiens; assay: Unbound clearance in healthy human at 6 mg/kg, iv administered as 30 mins infusion every 24 hrs measured on day 7; format: ADME, organism-based; parameters: dose 6 mg/kg, route intravenous; conditions: in vivo
# [6] = Apparent volume of distribution during terminal phase in healthy human subjects at 12 mg/kg, iv administered as 30 mins infusion every 24 hrs measured on day 1; format: ADME, organism-based; parameters: dose 12 mg/kg, route intravenous; conditions: in vivo
# [7] = tested on: Homo sapiens; assay: AUC (0 to infinity) in healthy human subjects at 6 mg/kg, iv administered as 30 mins infusion every 24 hrs measured on day 1; format: ADME, organism-based, Plasma; parameters: time infinity, dose 6 mg/kg, route intravenous; conditions: in vivo
# [8] = tested on: Homo sapiens; assay: Unbound clearance in healthy human at 6 mg/kg, iv administered as 30 mins infusion every 24 hrs measured on day 1; format: ADME, organism-based; parameters: dose 6 mg/kg, route intravenous; conditions: in vivo
# [9] = Cmax in nonobese adult human at 4 mg/kg, iv administered as single dose 30 mins infusion; format: ADME, organism-based; parameters: dose 4 mg/kg, route intravenous; conditions: in vivo
# [10] = Volume of distribution at steady state in nonobese adult human at 4 mg/kg, iv administered as single dose 30 mins infusion; format: ADME, organism-based; parameters: dose 4 mg/kg, route intravenous; conditions: in vivo, read-out: Vdss
# [11] = Clearance in healthy human subjects at 10 mg/kg, iv administered as 30 mins infusion every 24 hrs measured on day 4; format: ADME, organism-based; parameters: dose 10 mg/kg, route intravenous; conditions: in vivo
# [12] = Clearance in healthy human at 8 mg/kg, iv administered as 30 mins infusion every 24 hrs measured on day 7; format: ADME, organism-based; parameters: dose 8 mg/kg, route intravenous; conditions: in vivo
# [13] = Apparent volume of distribution during terminal phase in healthy human subjects at 10 mg/kg, iv administered as 30 mins infusion every 24 hrs measured on day 14; format: ADME, organism-based; parameters: dose 10 mg/kg, route intravenous; conditions: in vivo
# [14] = Half life in healthy human at 8 mg/kg, iv administered as 30 mins infusion every 24 hrs measured on day 1; format: ADME, organism-based; parameters: dose 8 mg/kg, route intravenous; conditions: in vivo
# [15] = Plasma concentration in moderately obese adult human at 4 mg/kg, iv administered as single dose 30 mins infusion measured after 24 hrs; format: ADME, organism-based; parameters: dose 4 mg/kg, route intravenous
# [16] = Apparent volume of distribution in old healthy human at 4 mg/kg, iv administered as single dose 30 mins infusion; format: ADME, organism-based; parameters: dose 4 mg/kg, route intravenous; conditions: in vivo
# [17] = Renal clearance in adult human with hepatic impairment at 6 mg/kg, iv administered as single dose 30 mins infusion; format: ADME, organism-based, Kidney; parameters: dose 6 mg/kg, route intravenous; conditions: in vivo, read-out: CL_renal (converted)
# [18] = Tmax in cancer patient with neutropenic fever at 6 mg/kg, iv administered as 30 mins infusion every 24 hrs; format: ADME, organism-based; parameters: dose 6 mg/kg, route intravenous; conditions: human, in vivo
# Summary of the method: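 29 adult oncology patients with neutropenic fever received 6 mg/kg (total body weight) daptomycin as a 30-min IV infusion every 24 h. Plasma was sampled predose, at end of infusion, and 0.5, 1, 2, 4, 8, 12 and 24 h after infusion start. Total drug was measured by validated HPLC (linear 1–100 μg/ml, detection limit 1 μg/ml). Tmax was the observed value, analysed noncompartmentally.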
# [19] = tested on: Homo sapiens; assay: Volume of distribution at steady state in healthy human at 4 mg/kg, iv administered as single dose 30 mins infusion; format: ADME, organism-based; parameters: dose 4 mg/kg, route intravenous; conditions: in vivo, 0.5 h
# [20] = Plasma concentration in nonobese human subjects at 4 mg/kg, iv administered as single dose 30 mins infusion measured after 24 hrs; format: ADME, organism-based; parameters: dose 4 mg/kg, route intravenous
# [21] = Clearance in morbidly obese human at 4 mg/kg, iv administered as single dose 30 mins infusion; format: ADME, organism-based; parameters: dose 4 mg/kg, route intravenous; conditions: in vivo
# [22] = AUC (0 to infinity) in healthy human subjects at 12 mg/kg, iv administered as 30 mins infusion every 24 hrs measured on day 4; format: ADME, organism-based; parameters: time infinity, dose 12 mg/kg, route intravenous; conditions: plasma
# [23] = Clearance in old healthy human at 4 mg/kg, iv administered as single dose 30 mins infusion; format: ADME, organism-based; parameters: dose 4 mg/kg, route intravenous; conditions: in vivo
# [24] = Mean residence time in cancer patient with neutropenic fever at 6 mg/kg, iv administered as 30 mins infusion every 24 hrs; format: ADME, organism-based; parameters: dose 6 mg/kg, route intravenous; conditions: human, in vivo
# Summary of the method: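 Patients with neutropenic fever; 6 mg/kg by total body weight, 30-min IV infusion every 24 h; serial plasma sampling predose to 24 h after infusion start. Total plasma drug by validated HPLC; mean residence time from noncompartmental analysis of concentration-time data.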
# [25] = Half life in healthy human at 4 mg/kg, iv administered as 30 mins infusion every 24 hrs measured on day 1; format: ADME, organism-based; parameters: dose 4 mg/kg, route intravenous; conditions: in vivo
# [26] = Cmax in morbidly obese adult human at 4 mg/kg, iv administered as single dose 30 mins infusion; format: ADME, organism-based; parameters: dose 4 mg/kg, route intravenous; conditions: in vivo
# [27] = tested on: Homo sapiens; assay: Clearance in healthy human at 4 mg/kg, iv administered as single dose 30 mins infusion; format: ADME, organism-based; parameters: dose 4 mg/kg, route intravenous; conditions: in vivo, 0.5 h
# [28] = Drug excretion in nonobese adult human urine assessed as unchanged drug at 4 mg/kg, iv administered as single dose 30 mins infusion; format: ADME, organism-based; parameters: dose 4 mg/kg, route intravenous; conditions: read-out: Drug uptake
# [29] = Half life in young healthy human at 4 mg/kg, iv administered as single dose 30 mins infusion; format: ADME, organism-based; parameters: dose 4 mg/kg, route intravenous; conditions: in vivo
# [30] = Clearance in healthy human subjects at 12 mg/kg, iv administered as 30 mins infusion every 24 hrs measured on day 1; format: ADME, organism-based; parameters: dose 12 mg/kg, route intravenous; conditions: in vivo
# [31] = Apparent volume of distribution during terminal phase in healthy human subjects at 10 mg/kg, iv administered as 30 mins infusion every 24 hrs measured on day 1; format: ADME, organism-based; parameters: dose 10 mg/kg, route intravenous; conditions: in vivo
# [32] = Drug excretion in moderately obese adult human urine assessed as unchanged drug at 4 mg/kg, iv administered as single dose 30 mins infusion; format: ADME, organism-based; parameters: dose 4 mg/kg, route intravenous; conditions: read-out: Drug uptake
# [33] = Volume of distribution at steady state in nonobese human at 4 mg/kg, iv administered as single dose 30 mins infusion; format: ADME, organism-based; parameters: dose 4 mg/kg, route intravenous; conditions: in vivo, read-out: Vdss
# [34] = Apparent volume of distribution during terminal phase in healthy human at 4 mg/kg, iv administered as 30 mins infusion every 24 hrs measured on day 7; format: ADME, organism-based; parameters: dose 4 mg/kg, route intravenous; conditions: in vivo
# [35] = Cmax in adult human subjects at 6 mg/kg, iv administered as single dose 30 mins infusion; format: ADME, organism-based; parameters: dose 6 mg/kg, route intravenous; conditions: in vivo
# [36] = Cmax in healthy human subjects at 8 mg/kg, iv administered as 30 mins infusion every 24 hrs measured on day 4; format: ADME, organism-based; parameters: dose 8 mg/kg, route intravenous; conditions: in vivo
# [37] = Half life in healthy human subjects at 10 mg/kg, iv administered as 30 mins infusion every 24 hrs measured on day 4; format: ADME, organism-based; parameters: dose 10 mg/kg, route intravenous; conditions: in vivo
# [38] = Cmax in healthy human subjects at 10 mg/kg, iv administered as 30 mins infusion every 24 hrs measured on day 4; format: ADME, organism-based; parameters: dose 10 mg/kg, route intravenous; conditions: in vivo
# [39] = AUC (0 to infinity) in healthy human subjects at 10 mg/kg, iv administered as 30 mins infusion every 24 hrs measured on day 4; format: ADME, organism-based; parameters: time infinity, dose 10 mg/kg, route intravenous; conditions: plasma
# [40] = Plasma protein binding in human after 0.5 hrs; format: ADME, cell-free; conditions: read-out: PPB (converted)
# Summary of the method: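 Neutropenic-fever oncology patients received 6 mg/kg IV daptomycin; serum was drawn 0.5, 2 and 8 h after the end of infusion. Free drug was obtained by ultrafiltration (30,000-MW cutoff) and quantified by HPLC against a saline-matrix curve of 0.25–100 μg/ml, with total plasma drug also measured. Percent bound was (total − free)/total × 100; results are given as mean ± SD.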
# [41] = Unbound fraction in healthy human plasma at 6 mg/kg, iv administered as 30 mins infusion every 24 hrs measured on day 1; format: ADME, organism-based; parameters: dose 6 mg/kg, route intravenous
# [42] = Clearance in moderately obese adult human at 4 mg/kg, iv administered as single dose 30 mins infusion; format: ADME, organism-based; parameters: dose 4 mg/kg, route intravenous; conditions: in vivo
smiles,measurement,setting,value
CCCCCCCCCC(=O)N[C@@H](Cc1c[nH]c2ccccc12)C(=O)N[C@H](CC(N)=O)C(=O)N[C@@H](CC(=O)O)C(=O)N[C@@H]1C(=O)NCC(=O)N[C@@H](CCCN)C(=O)N[C@@H](CC(=O)O)C(=O)N[C@H](C)C(=O)N[C@@H](CC(=O)O)C(=O)NCC(=O)N[C@H](CO)C(=O)N[C@@H]([C@H](C)CC(=O)O)C(=O)N[C@@H](CC(=O)c2ccccc2N)C(=O)O[C@@H]1C,CL renal at 0.5 h,[1],0.098 mL/min/kg
same,Vd,[2],0.15 L/kg
same,half-life,[3],7.5 h
same,AUC(0-inf),[4],1080 µg·h/mL
same,CL,[5],0.997 mL/min/kg
same,Vd,[6],0.111 L/kg
same,AUC,[7],729.8 µg·h/mL
same,CL,[8],0.992 mL/min/kg
same,Cmax,[9],46.3 µg/mL
same,Vd,[10],0.13 L/kg
same,clearance,[11],0.147 mL/min/kg
same,clearance,[12],0.118 mL/min/kg
same,Vd,[13],0.0858 L/kg
same,half-life,[14],9.6 h
same,concentration at 24 h,[15],3.44 µg/mL
same,Vd,[16],0.17 L/kg
same,CL renal at 0.5 h,[17],0.0608 mL/min/kg
same,Tmax,[18],0.6 h
same,Vdss,[19],6057 mL
same,concentration at 24 h,[20],3.39 µg/mL
same,clearance,[21],0.118 mL/min/kg
same,AUC(0-inf),[22],1280 µg·h/mL
same,clearance,[23],0.164 mL/min/kg
same,MRT,[24],11.9 h
same,half-life,[25],7.4 h
same,Cmax,[26],67 µg/mL
same,CL,[27],9.84 mL/min
same,dose excreted at 0.5 h,[28],52.3%
same,half-life,[29],6.79 h
same,clearance,[30],0.167 mL/min/kg
same,Vd,[31],0.117 L/kg
same,dose excreted at 0.5 h,[32],51.8%
same,Vd,[33],0.11 L/kg
same,Vd,[34],0.096 L/kg
same,Cmax,[35],118 µg/mL
same,Cmax,[36],123 µg/mL
same,half-life,[37],7.9 h
same,Cmax,[38],141 µg/mL
same,AUC(0-inf),[39],1040 µg·h/mL
same,fraction unbound at 0.5 h,[40],0.058
same,fraction unbound at 1 day,[41],0.07
same,clearance,[42],0.271 mL/min/kg

# From ChEMBL document CHEMBL1649119, “Daptomycin pharmacokinetics in adult oncology patients with neutropenic fever” (Antimicrob Agents Chemother, 2009)
